Assay results published in ChEMBL document CHEMBL1135934, “Structure-activity relationships of methoctramine-related polyamines as muscular nicotinic receptor noncompetitive antagonists. 2. Role of polymethylene chain lengths separating amine functions and of substituents on the terminal nitrogen atoms” (J Med Chem, 2002).

How the values were obtained:
[1] = target: Acetylcholine receptor (Torpedo californica) (UniProt P02710+P02712+P02718+P02714); conditions: Tetronarce californica; Electric organ
[2] = Antagonism of carbachol action on nAChR of isolated frog rectus abdominus.; assay type: functional, tissue-based, Rectus abdominis muscle
[3] = test system: Muscarinic acetylcholine receptor M2 (Cavia porcellus); test: Antagonist affinity at muscarinic acetylcholine receptor (mAChR) of guinea pig left atrium (M2); conditions: Cardiac atrium
[4] = target: Muscarinic acetylcholine receptor M3 (Cavia porcellus) (UniProt Q8VH26); test: Antagonist affinity at muscarinic acetylcholine receptor (mAChR) of guinea pig longitudinal ileum (M3); assay type: functional, tissue-based
Outline: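 Guinea pig ileum (either sex, 200-400 g) in a 15 mL organ bath of physiological salt solution, gassed 5% CO2/95% O2, pH 7.4. Arecaidine propargyl ester curves (0.01-0.5 µM) were run at 30 min intervals, with the first discarded and the second taken as control. A repeat curve followed 60 min antagonist. pK came from graphical EC50 dose ratios by the Furchgott equation.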

Chain of Muscarinic acetylcholine receptor M3 (Cavia porcellus) (Q8VH26 1-587): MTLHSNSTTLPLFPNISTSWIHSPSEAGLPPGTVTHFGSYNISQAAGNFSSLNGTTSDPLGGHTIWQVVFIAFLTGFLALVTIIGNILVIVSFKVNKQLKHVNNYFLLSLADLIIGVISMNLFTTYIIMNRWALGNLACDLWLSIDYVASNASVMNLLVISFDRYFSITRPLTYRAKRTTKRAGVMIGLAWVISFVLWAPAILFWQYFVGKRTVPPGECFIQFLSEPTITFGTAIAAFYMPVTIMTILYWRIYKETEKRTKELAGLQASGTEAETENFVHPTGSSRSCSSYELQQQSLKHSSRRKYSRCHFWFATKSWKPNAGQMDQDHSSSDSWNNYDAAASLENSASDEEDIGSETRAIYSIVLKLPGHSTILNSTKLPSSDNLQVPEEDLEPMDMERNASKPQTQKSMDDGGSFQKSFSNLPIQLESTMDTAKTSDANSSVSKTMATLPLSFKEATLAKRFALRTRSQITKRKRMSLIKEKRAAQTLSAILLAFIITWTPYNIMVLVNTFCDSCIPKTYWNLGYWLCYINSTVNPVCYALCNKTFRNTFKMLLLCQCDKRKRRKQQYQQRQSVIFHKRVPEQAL

SMILES | pKapp [1] | Log IC50 [2] | pKB [3] | pKB [4]
[N-]=[N+]=Nc1ccc(C(=O)NCCCNCCCCCCNCCCCCCCCCCCCNCCCCCCNCCCNC(=O)c2ccc(N=[N+]=[N-])cc2O)c(O)c1 | 5.72 | -6.17 | – | –
[N-]=[N+]=Nc1ccc(C(=O)NCCCNCCCCCCNCCCCCCCCNCCCCCCNCCCNC(=O)c2ccc(N=[N+]=[N-])cc2O)c(O)c1 | 5.86 | -5.8 | – | –
c1ccc(C(CNCCCCCCNCCCCCCCCNCCCCCCNCC(c2ccccc2)c2ccccc2)c2ccccc2)cc1 | – | -6.31 | 5.98 | 5.4
CCCC(=O)N[C@H](Cc1ccc(O)cc1)C(=O)NCCCNCCCCCCNCCCCCCNCCCCCCN | 4.63 | -5.62 | < 5 | 5.16
CCCC(=O)N[C@H](Cc1ccc(O)cc1)C(=O)NCCCNCCCCCCNCCCCCCNCCCCCCNCc1ccccc1OC | 6.12 | -5.48 | 5.87 | 5.08
[N-]=[N+]=Nc1ccc(C(=O)NCCCNCCCCCCNCCCCCCCCNCCCCCCN)c(O)c1 | 5.46 | -6.39 | 7.01 | 7.35
CCCC(=O)N[C@H](Cc1ccc(O)cc1)C(=O)NCCCNCCCCCCNCCCCCCCCCCCCNCCCCCCNCc1ccccc1OC | 5.89 | -6.27 | – | –
CCCC(=O)N[C@H](Cc1ccc(O)cc1)C(=O)NCCCNCCCCCCNCCCCCCCCCCCCNCCCCCCN | 5.28 | -6.3 | – | –
COc1ccccc1CNCCCCCCNCc1ccc(-c2ccc(-c3ccc(CNCCCCCCNCc4ccccc4OC)cc3)cc2)cc1 | 6.35 | -6.3 | < 5 | < 5
COc1ccc2cc(C(=O)NCCCNCCCCCCNCCCCCCCCNCCCCCCNCc3cc(I)ccc3OC)c(=O)oc2c1 | 6.8 | -7.11 | – | 5.68
CCCC(=O)NC(Cc1ccc(O)cc1)C(=O)NCCCNCCCCNCCCN (stereo unspecified) | 3.94 | -4.62 | – | < 5

The remaining lines, values ahead:

pKapp [1] | Log IC50 [2] | pKB [3] | pKB [4] | SMILES
6.4 | -6.42 | 6.15 | < 5 | COc1ccccc1CNCCCNCCCCCCNCCCCCCNCCCCCCNCCCNCc1ccccc1OC
– | -5.88 | 6.79 | < 5 | COc1ccccc1CN(C)CCCCCCN(C)CCCCCCCCN(C)CCCCCCN(C)Cc1ccccc1OC
7.04 | -6.66 | 6.5 | < 5 | COc1ccccc1CNCCCNCCCCCCNCCCCCCCCCCCCNCCCCCCNCCCNCc1ccccc1OC
– | -5.14 | < 5 | < 5 | COc1ccccc1CNCCCCCCOCCCCCCCCOCCCCCCNCc1ccccc1OC
5.66 | -7.02 | 7.35 | 5.98 | COc1ccccc1CNCCCCCCNCCCCCCCCCCCCNCCCCCCNCc1ccccc1OC
6.66 | -6.44 | < 6 | < 6 | COc1ccccc1CNCCCNCCCCCCNCCCCCCCCNCCCCCCNCCCNCc1ccccc1OC
6.21 | -5.93 | – | 6.14 | COc1ccccc1CNCCCCCCNCCCCCCCCNCCCCCCNCc1ccccc1OC [METHOCTRAMINE]
6.41 | -6.21 | – | 6.19 | COc1ccc2cc(C(=O)NCCCNCCCCCCNCCCCCCCCNCCCCCCNCc3ccccc3OC)c(=O)oc2c1
– | -5.36 | 6.64 | 5.32 | COc1ccccc1CCNCCCCCCNCCCCCCCCNCCCCCCNCCc1ccccc1OC
6.19 | -6.43 | < 5 | < 5 | COc1ccccc1CNCc1ccc(CNCCCCCCCCCCCCNCc2ccc(CNCc3ccccc3OC)cc2)cc1
– | -6.68 | 6.98 | 5.3 | COc1ccccc1CNCCCCCCNCCCCCCNCCCCCCNCCCCCCNCc1ccccc1OC
